# Data: publication PMC7729387 (Journal of Antimicrobial Chemotherapy, 2020)
# Read-outs that look alike come from different tables or passages of the source.
# Experiments:
# A/WSN/33 (H1N1) strain [1] = assay type: in vivo, influenza A(H1N1) virus (BALB/c mice)
# [2] = PK of baloxavir acid after oral baloxavir marboxil in A/WSN/33-infected mice; assay type: in vivo, BALB/c mice
# Summary of the method: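 A/WSN/33-infected BALB/c mice each received a single oral dose of the prodrug at 0.5, 1.5, 5, 15 or 50 mg/kg. Blood was taken at 0.5–12 h, three mice per dose per timepoint. Plasma active acid and prodrug were measured by LC-MS/MS.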
# [3] = PK of baloxavir acid after subcutaneous baloxavir acid in A/WSN/33-infected mice; assay type: in vivo, BALB/c mice; settings: sc baloxavir acid 0.125, 0.5, 2 and 8 mg/kg
# A/WSN/33 (H1N1) strain [4] = test: PK/PD analysis, sigmoid Emax model; assay type: in vivo, influenza A(H1N1) virus (BALB/c mice); settings: for E max (estimate) / E 0 (estimate): y = virus titre (log10 TCID50/mL)
# Summary of the method: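 A/WSN/33-infected BALB/c mice were dosed subcutaneously from day 5 at 0.0625–8 mg/kg q24h, q12h or q6h for 1 day, five per group, in Tween 80/copolymer carbonate vehicle at pH ~9. Lung titres were read 24 h later by MDCK TCID50. PK parameters came from mean plasma levels after single 0.125–8 mg/kg doses, scaled for 0.0625–4 mg/kg. A sigmoid Emax model was fitted to individual-mouse titres and judged by adjusted R².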
# A/WSN/33 (H1N1) strain [5] = test: PK/PD analysis, linear model; assay type: in vivo, influenza A(H1N1) virus (BALB/c mice); settings: y = virus titre (log10 TCID50/mL)
# [6] = humans; single-dose oral baloxavir marboxil; cited from earlier work
# [7] = tested on: type A and type B virus strains; settings: cited from earlier work
# [8] = tested on: type A and type B virus strains; settings: plaque-reduction assay; cited from earlier work
# [9] = tested on: A/Osaka/129/2009 (H1N1pdm09); parameters: species or system influenza A(H1N1)pdm09 virus (BALB/c mice); settings: mouse, in vivo, po, 5 mg/kg
# A/Hong Kong/8/68 (H3N2) = assay type: in vivo, influenza A(H3N2) virus (BALB/c mice); settings: oral 15 mg/kg twice daily
# B/Hong Kong/5/72 = assay type: in vivo, influenza type B virus (BALB/c mice); settings: oral 15 mg/kg twice daily
# influenza virus = settings: cited from earlier work
# influenza A virus = settings: 10 mg/kg, q24h daily, nude mice; cited from earlier work
# [10] = BXA in plasma, oral BXM 0.5 mg/kg
# [11] = BXA in plasma, oral BXM 1.5 mg/kg
# [12] = BXA in plasma, oral BXM 5 mg/kg
# [13] = BXA in plasma, oral BXM 15 mg/kg
# [14] = BXA in plasma, oral BXM 50 mg/kg
# [15] = […], 24 h after initial dosing, 15 mg/kg
# [16] = 24 h after single-dose oral treatment, patients with uncomplicated influenza, ref Phase 3 baloxavir marboxil studies
smiles,measurement,setting,value
O=C1c2c(O)c(=O)ccn2N([C@@H]2c3ccccc3SCc3c2ccc(F)c3F)[C@@H]2COCCN12 [baloxavir acid],"virus titres versus vehicle or oseltamivir phosphate 5 eq mg/kg, q12h","A/WSN/33 (H1N1) strain [1]; […], 24 h post-treatment initiation, all groups",numerically lower
same,plasma exposure versus dose,[2]; BXA in plasma after oral baloxavir marboxil 0.5–50 mg/kg,increased dose proportionally up to 15 mg/kg
same,AUC0–12,[2]; [10],22.0 ng·h/mL
same,AUC0–∞,[2]; [10],22.7 ng·h/mL
same,C max,[2]; [10],5.05 ng/mL
same,T max,[2]; [10],1.00 h
same,"t ½,z","[2]; BXA in plasma, oral BXM 0.5 mg/kg, t½,4–10 h",2.24 h
same,AUC0–12,[2]; [11],62.6 ng·h/mL
same,AUC0–∞,[2]; [11],66.1 ng·h/mL
same,C max,[2]; [11],14.3 ng/mL
same,T max,[2]; [11],1.00 h
same,"t ½,z","[2]; BXA in plasma, oral BXM 1.5 mg/kg, t½,6–12 h",2.56 h
same,AUC0–12,[2]; [12],242 ng·h/mL
same,AUC0–∞,[2]; [12],252 ng·h/mL
same,C max,[2]; [12],45.7 ng/mL
same,T max,[2]; [12],0.500 h
same,"t ½,z","[2]; BXA in plasma, oral BXM 5 mg/kg, t½,6–12 h",2.45 h
same,AUC0–12,[2]; [13],648 ng·h/mL
same,AUC0–∞,[2]; [13],670 ng·h/mL
same,C max,[2]; [13],175 ng/mL
same,T max,[2]; [13],0.500 h
same,"t ½,z","[2]; BXA in plasma, oral BXM 15 mg/kg, t½,6–12 h",2.26 h
same,AUC0–12,[2]; [14],1580 ng·h/mL
same,AUC0–∞,[2]; [14],1690 ng·h/mL
same,C max,[2]; [14],284 ng/mL
same,T max,[2]; [14],2.00 h
same,"t ½,z","[2]; BXA in plasma, oral BXM 50 mg/kg, t½,6–12 h",3.14 h
same,"t½,z (half-life in mouse plasma)","[2]; BXA in plasma, oral baloxavir marboxil 0.5–50 mg/kg, range over doses",2.24 to 3.14 h
same,plasma concentration versus dose,[3],increased dose proportionally from 0.125 to 8 mg/kg
same,E max (estimate),A/WSN/33 (H1N1) strain [4]; x = AUC0–24 (ng·h/mL),1.091
same,EC50 (estimate),A/WSN/33 (H1N1) strain [4]; x = C 24,4.767 ng/mL
same,E 0 (estimate),A/WSN/33 (H1N1) strain [4]; x = C 24 (ng/mL),3.928
same,E max (estimate),A/WSN/33 (H1N1) strain [4]; x = C 24 (ng/mL),1.499
same,EC50 (estimate),A/WSN/33 (H1N1) strain [4]; x = C max,42.528 ng/mL
same,E 0 (estimate),A/WSN/33 (H1N1) strain [4]; x = C max (ng/mL),3.806
same,E max (estimate),A/WSN/33 (H1N1) strain [4]; x = C max (ng/mL),1.022
same,EC50 (estimate),A/WSN/33 (H1N1) strain [4]; x = C τ,4.108 ng/mL
same,E 0 (estimate),A/WSN/33 (H1N1) strain [4]; x = C τ (ng/mL),3.958
same,E max (estimate),A/WSN/33 (H1N1) strain [4]; x = C τ (ng/mL),1.554
same,E 0 (estimate),A/WSN/33 (H1N1) strain [4]; x = T >50 (h),3.588
same,E max (estimate),A/WSN/33 (H1N1) strain [4]; x = T >50 (h),1.913
same,E 0 (estimate),A/WSN/33 (H1N1) strain [5]; x = T >2 (h),5.141
same,E 0 (estimate),A/WSN/33 (H1N1) strain [5]; x = T >10 (h),4.095
same,E 0 (estimate),A/WSN/33 (H1N1) strain [5]; x = T >50 (h),3.569
same,half-life in plasma compared with that in mice,[6],> 10 fold
same,"inhibitory values, type A more potent than type B virus strains",[7],4- to 5 fold
same,"inhibitory values, type A more potent than type B virus strains",[8],6- to 12 fold
COC(=O)OCOc1c2n(ccc1=O)N([C@@H]1c3ccccc3SCc3c1ccc(F)c3F)[C@@H]1COCCN1C2=O [baloxavir marboxil],"virus titres declined compared with oseltamivir phosphate 5 or 50 eq mg/kg, q12h",A/WSN/33 (H1N1) strain [1]; [15],2 log10 TCID50/mL
same,virus titres declined compared with vehicle,A/WSN/33 (H1N1) strain [1]; [15],> 3 log10 TCID50/mL
same,virus titres compared with the clinically equivalent or higher dose of oseltamivir phosphate,"A/WSN/33 (H1N1) strain [1]; mouse, in vivo, po, 1.5 mg/kg",significantly reduced virus titres
same,Lung virus titres versus each NAI or favipiravir,"A/WSN/33 (H1N1) strain [1]; mouse, in vivo, po, 5 mg/kg",significantly lower
same,decrease in virus titre compared with oseltamivir phosphate at 5 eq mg/kg,A/WSN/33 (H1N1) strain [1]; oral 15 mg/kg twice daily,2.64 log10 TCID50/mL
same,virus titre reduction in mice infected with the H1N1pdm09 strain,[9],≥ 100 fold
same,decrease in virus titre compared with oseltamivir phosphate at 5 eq mg/kg,A/Hong Kong/8/68 (H3N2),2.16 log10 TCID50/mL
same,decrease in virus titre compared with oseltamivir phosphate at 5 eq mg/kg,B/Hong Kong/5/72,0.97 log10 TCID50/mL
same,baloxavir marboxil in plasma,"[2]; after oral baloxavir marboxil, data not shown",undetectable in almost all infected mice
same,greater viral load reduction than after oseltamivir phosphate,influenza virus; [16],2.0 log10 TCID50/mL
same,greater viral load reduction than after placebo,influenza virus; [16],3.5 log10 TCID50/mL
same,Symptom resolution,influenza virus; type A virus infections,"faster with baloxavir marboxil than placebo, but not oseltamivir phosphate"
same,clearance of virus from the respiratory organs,influenza A virus,did not clear the virus from the respiratory organs
"CCOC(=O)C1=C[C@@H](OC(CC)CC)[C@H](NC(C)=O)[C@@H](N)C1 [oseltamivir phosphate, reference compound]",reduction in virus titres compared with vehicle,"A/WSN/33 (H1N1) strain [1]; mouse, in vivo",0.5–1 log10
